From ChEMBL document CHEMBL1122463, “2,3-dihydro-3-(1-pyrryl)spiro[benzofuran-2,4'-piperidine]s and 2,3-dihydro-3-(1-pyrryl)spiro[benzofuran-2,3'-pyrrolidine]s: novel antihypertensive agents” (1983)
“And” between values parts separate entries of the source, which are not always exact repeats. Identical values can stand only once.

Key:
[1] = test system: Canis familiaris; assay: effect of compound at a dose of 10 mg/kg iv, on standard cardiovascular in anesthetized normotensive dogs before administration of norepinephrine.; assay type: functional, Canis lupus familiaris, Heart
Summary of the method: (§1)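 Bilateral vagotomy was performed. BP was recorded via a femoral artery, with iv dosing via a femoral vein; BP and heart rate were recorded continuously. Each iv challenge was given twice before test drug and once after. Challenge doses were epinephrine and norepinephrine 0.5–1.0 μg/kg, and isoproterenol and carbachol 0.25 μg/kg.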

[2] = test system: Canis familiaris; assay: effect of compound at a dose of 10 mg/kg iv, on standard cardiovascular in anesthetized normotensive dogs after administration of isoproterenol.; assay type: functional, Canis lupus familiaris, Heart; summary of the method: as §1
[3] = test system: Canis familiaris; assay: Hemodynamic effect in sinoaortic- deafferented hypertensive dog measured as mean arterial BP after 60 min of 5 mg/kg dose; assay type: functional, Canis lupus familiaris
[4] = test system: Canis familiaris; assay: effect of compound at a dose of 10 mg/kg iv, on standard cardiovascular in anesthetized normotensive dogs before administration of carbachol.; assay type: functional, Canis lupus familiaris, Heart; summary of the method: as §1
[5] = species on record: Rattus norvegicus; assay: Hypotensive activity in renal hypertensive rats by using tail-cuff method measured as change in BP on day/h postdrug; assay type: functional, Blood
Summary of the method: (§2)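 Renal hypertension made in male Sprague-Dawley rats (Grollman modification). Under pentobarbital (50 mg/kg ip), the right kidney was removed and silk sutures tied around both poles of the left kidney to constrict it. After 3 weeks, rats with systolic BP >150 mmHg were used. Compound given po daily to 4 rats. Systolic BP by tail-cuff plethysmography at the listed day/hour after dosing.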

[6] = test system: Canis familiaris; assay: Mean heart rate after administration at a dose of 10 mg/kg iv.; assay type: functional, Canis lupus familiaris
[7] = test system: Canis familiaris; assay: Hemodynamic effect in sinoaortic- deafferented hypertensive dog measured as left ventricular pressure after 30 min of 10 mg/kg
[8] = test system: Canis familiaris; assay: Hemodynamic effect in sinoaortic- deafferented hypertensive dog measured as heart rate after 60 min of 5 mg/kg dose; assay type: functional, Canis lupus familiaris
[9] = test system: Canis familiaris; assay: Hemodynamic effect in sinoaortic- deafferented hypertensive dog measured as left ventricular pressure after 0 min of 10 mg/kg
[10] = test system: Canis familiaris; assay: effect of compound at a dose of 10 mg/kg iv, on standard cardiovascular in anesthetized normotensive dogs after administration of norepinephrine.; assay type: functional, Canis lupus familiaris, Heart; summary of the method: as §1
[11] = test system: Canis familiaris; assay: Mean arterial BP after administration at a dose of 10 mg/kg iv.; assay type: functional, Canis lupus familiaris
[12] = test system: Canis familiaris; assay: Hemodynamic effect in sinoaortic- deafferented hypertensive dog measured as left ventricular pressure after 5 min of 10 mg/kg
[13] = test system: Canis familiaris; assay: effect of compound at a dose of 10 mg/kg iv, on standard cardiovascular in anesthetized normotensive dogs after administration of tyramine.; assay type: functional, Canis lupus familiaris, Heart
[14] = test system: Canis familiaris; assay: Hemodynamic effect in sinoaortic- deafferented hypertensive dog measured as cardiac output after 5 min of 10 mg/kg
[15] = test system: Canis familiaris; assay: Hemodynamic effect in sinoaortic- deafferented hypertensive dog measured as mean arterial BP after 5 min of 5 mg/kg dose; assay type: functional, Canis lupus familiaris
[16] = species on record: Rattus norvegicus; assay: Oral hypotensive activity in spontaneously hypertensive rats by using tail-cuff method measured as change in systolic BP; assay type: functional, Blood
Summary of the method: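 Okamoto-Aoki spontaneously hypertensive rats. Compound suspended in distilled water with Tween 80, given po daily, screening dose 50 mg/kg, dose-response at 50, 30, 10 or 3 mg/kg unless stated. Systolic BP by tail-cuff plethysmography on day 1 predose and 2 h, day 3 predose and 2 h, and day 5 predose, 2 and 4 h. Reported as peak decrease on day 3 (or day 5) at 2 h ± SEM. n = 4 in screen, 4–8 per dose.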

[17] = test system: Canis familiaris; assay: Hemodynamic effect in sinoaortic- deafferented hypertensive dog measured as heart rate after 5 min of 5 mg/kg dose; assay type: functional, Canis lupus familiaris
[18] = test system: Canis familiaris; assay: Hemodynamic effect in sinoaortic- deafferented hypertensive dog measured as cardiac output after 0 min of 10 mg/kg
[19] = test system: Rattus norvegicus; assay: Oral hypotensive activity in spontaneously hypertensive rats by using tail-cuff method measured as change in systolic BP at the dose of 30 mg/kg po.; assay type: functional, Blood
Summary of the method: (§3)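 Okamoto-Aoki strain spontaneously hypertensive rats. Compounds were suspended in distilled water with Tween 80 and given orally every day at 50, 30, 10 or 3 mg/kg. Systolic BP was measured by tail-cuff plethysmography on day 1 (predose and 2 h), day 3 (predose and 2 h) and day 5 (predose, 2 and 4 h). The screen used 4 rats; dose-response used 4–8 rats per dose.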

[20] = test system: Canis familiaris; assay: Hemodynamic effect in sinoaortic- deafferented hypertensive dog measured as left ventricular pressure after 60 min of 10 mg/kg
[21] = species on record: Rattus norvegicus; assay: Hypotensive activity in renal hypertensive rats by using tail-cuff method measured as BP on day/h postdrug; assay type: functional, Blood; summary of the method: as §2
[22] = species on record: Rattus norvegicus; assay: hypotensive activity in renal hypertensive rats by using tail-cuff method measured as initial BP; assay type: functional, Blood
Summary of the method: (§4)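 Renal hypertension (modified Grollman) was made in male Sprague-Dawley rats under pentobarbital sodium 50 mg/kg ip. The right kidney was removed, and silk sutures around both poles of the left kidney constricted the parenchyma. After 3 weeks of stabilization, rats with systolic BP >150 mmHg were used. Compounds were given orally. Systolic BP was measured by tail-cuff predose and at the stated day/h after dosing.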

[23] = test system: Canis familiaris; assay: effect of compound at a dose of 10 mg/kg iv, on standard cardiovascular in anesthetized normotensive dogs before administration of tyramine.; assay type: functional, Canis lupus familiaris, Heart
[24] = test system: Canis familiaris; assay: Mean arterial BP before administration at a dose of 10 mg/kg iv.; assay type: functional, Canis lupus familiaris
[25] = test system: Canis familiaris; assay: effect of compound at a dose of 10 mg/kg iv, on standard cardiovascular in anesthetized normotensive dogs after administration of carbachol.; assay type: functional, Canis lupus familiaris, Heart; summary of the method: as §1
[26] = species on record: Rattus norvegicus; assay: Oral hypotensive activity in spontaneously hypertensive rats by using tail-cuff method measured as the initial BP; assay type: functional, Blood; summary of the method: as §3
[27] = species on record: Rattus norvegicus; assay: hypotensive activity in renal hypertensive rats by using tail-cuff method measured as BP on day/h postdrug; assay type: functional, Blood; summary of the method: as §4
[28] = test system: Canis familiaris; assay: effect of compound at a dose of 10 mg/kg iv, on standard cardiovascular in anesthetized normotensive dogs after administration of epinephrine.; assay type: functional, Canis lupus familiaris, Heart; summary of the method: as §1
[29] = test system: Canis familiaris; assay: effect of compound at a dose of 10 mg/kg iv, on standard cardiovascular in anesthetized normotensive dogs before administration of isoproterenol.; assay type: functional, Canis lupus familiaris, Heart; summary of the method: as §1
[30] = test system: Canis familiaris; assay: Hemodynamic effect in sinoaortic- deafferented hypertensive dog measured as cardiac output after 30 min of 10 mg/kg
[31] = test system: Canis familiaris; assay: Hemodynamic effect in sinoaortic- deafferented hypertensive dog measured as heart rate after 0 min of 5 mg/kg dose; assay type: functional, Canis lupus familiaris
[32] = test system: Rattus norvegicus; assay: Oral hypotensive activity in spontaneously hypertensive rats by using tail-cuff method measured as change in systolic BP at the dose of 50 mg/kg po.; assay type: functional, Blood; summary of the method: as §3
[33] = test system: Canis familiaris; assay: Hemodynamic effect in sinoaortic- deafferented hypertensive dog measured as mean arterial BP after 30 min of 5 mg/kg dose; assay type: functional, Canis lupus familiaris
[34] = test system: Canis familiaris; assay: effect of compound at a dose of 10 mg/kg iv, on standard cardiovascular in anesthetized normotensive dogs before administration of epinephrine.; assay type: functional, Canis lupus familiaris, Heart; summary of the method: as §1
[35] = test system: Canis familiaris; assay: Hemodynamic effect in sinoaortic- deafferented hypertensive dog measured as cardiac output after 60 min of 10 mg/kg
[36] = test system: Canis familiaris; assay: Hemodynamic effect in sinoaortic- deafferented hypertensive dog measured as heart rate after 30 min of 5 mg/kg dose; assay type: functional, Canis lupus familiaris
[37] = test system: Canis familiaris; assay: Mean heart rate before administration at a dose of 10 mg/kg iv.; assay type: functional, Canis lupus familiaris
[38] = test system: Canis familiaris; assay: Hemodynamic effect in sinoaortic- deafferented hypertensive dog measured as mean arterial BP after 0 min of 5 mg/kg dose; assay type: functional, Canis lupus familiaris
[39] = test system: Rattus norvegicus; assay: Oral hypotensive activity in spontaneously hypertensive rats by using tail-cuff method measured as change in systolic BP at the dose of 25 mg/kg po.; assay type: functional, Blood
Summary of the method: (§5)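 SHR of the Okamoto-Aoki strain, dosed orally every day with compound suspended in distilled water with Tween 80. Systolic pressure was taken by tail-cuff plethysmography on day 1 (predose, 2 h), day 3 (predose, 2 h) and day 5 (predose, 2 and 4 h). Initial BP is the pretreatment systolic pressure, with 4–8 rats per dose in the dose-response screen.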

[40] = test system: Rattus norvegicus; assay: Oral hypotensive activity in spontaneously hypertensive rats by using tail-cuff method measured as change in systolic BP at the dose of 10 mg/kg po.; assay type: functional, Blood; summary of the method: as §5

Compound: CCN1CCC2(CC1)Oc1ccccc1C2n1cccc1 (stereo not drawn)
- BP [1]: 56.7 mmHg
- BP [2]: -39.3 mmHg
- BP [3]: 103 mmHg
- BP [4]: -52 mmHg
- Delta blood pressure [5]: 31 mmHg and 52 mmHg and 49 mmHg and 46 mmHg and 33 mmHg
- Rate [6]: 126 beats min-1
- dP/dt [7]: 21.2 1/Pmax
- Rate [8]: 132 beats min-1
- dP/dt [9]: 27.2 1/Pmax
- BP [10]: 66 mmHg
- BP [11]: 106.3 mmHg
- dP/dt [12]: 20.3 1/Pmax
- BP [13]: 84.3 mmHg
- Cardiac output [14]: 1600 mL/min
- BP [15]: 121 mmHg
- Delta blood pressure [16]: 27 mmHg and 38 mmHg
- Rate [17]: 134 beats min-1
- Cardiac output [18]: 2120 mL/min
- BP [19]: 187 mmHg
- Delta blood pressure [19]: 71 mmHg
- dP/dt [20]: 25.6 1/Pmax
- BP [21]: 110 mmHg
- BP [22]: 162 mmHg
- BP [23]: 64.3 mmHg
- BP [24]: 132.7 mmHg
- BP [25]: -37 mmHg
- BP [26]: 180 mmHg and 214 mmHg
- BP [27]: 131 mmHg and 113 mmHg and 116 mmHg and 129 mmHg
- BP [28]: 59.7 mmHg
- BP [29]: -34.3 mmHg
- Cardiac output [30]: 1530 mL/min
- Rate [31]: 170 beats min-1
- BP [32]: 187 mmHg
- Delta blood pressure [32]: 71 mmHg
- BP [33]: 98 mmHg
- BP [34]: 44.8 mmHg
- Cardiac output [35]: 1600 mL/min
- Rate [36]: 126 beats min-1
- Rate [37]: 167 beats min-1
- BP [38]: 165 mmHg

Compound: O=C(CCCN1CCC2(CC1)Oc1ccccc1C2n1cccc1)c1ccc(F)cc1 (stereo not drawn)
- Delta blood pressure [16]: 37 mmHg
- BP [26]: 199 mmHg

Compound: CCCN1CCC2(CC1)Oc1ccccc1C2n1cccc1 (stereo not drawn)
- Delta blood pressure [16]: 14 mmHg
- BP [26]: 177 mmHg

Compound: N/C(=N\O)N1CCC2(CC1)Oc1ccccc1C2n1cccc1 (stereo not drawn)
- Delta blood pressure [16]: 24 mmHg
- BP [26]: 209 mmHg

Compound: c1ccc2c(c1)OC1(CCNCC1)C2n1cccc1 (stereo not drawn)
- BP [39]: 200 mmHg
- Delta blood pressure [39]: 49 mmHg
- BP [40]: 198 mmHg
- Delta blood pressure [40]: 33 mmHg
- BP [32]: 189 mmHg
- Delta blood pressure [32]: 43 mmHg

Compound: c1ccc(CCN2CCC3(CC2)Oc2ccccc2C3n2cccc2)cc1 (stereo not drawn)
- BP [26]: 203 mmHg and 180 mmHg and 176 mmHg
